Reference: ChEMBL document CHEMBL1123950, “N-(Retinoyl)amino acids. Synthesis and chemopreventive activity in vitro” (1988)
One block for each molecule: values may come before it.

How the values were obtained:
[1] = test system: Cricetinae gen. sp.; test: Cultures with marked degree of squamous metaplasia at a conc of 10e-10 M; type: functional, Cricetulus griseus
Summary of the method: (§1)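 Tracheas from 29-31-day-old hamsters fed a vitamin A free diet; cultured in serum-free CMRL 1066 (insulin 1.0 μg/mL, hydrocortisone hemisuccinate 0.1 μg/mL, glutamine 2 mM, Garamycin 50 μg/mL), 50% O2/45% N2/5% CO2, rocked, 36 °C. Retinoid-free 3 days, then retinoid in DMSO (final 0.1%) for 7 days; medium and gas changed three times. Formalin-fixed day 10; squamous metaplasia graded: mild 2-10%, marked 10-40%, severe >40%.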

[2] = test system: Cricetinae gen. sp.; test: Cultures with marked degree of squamous metaplasia at a conc of 10e-8 M; type: functional, Cricetulus griseus; summary of the method: as §1
[3] = test system: Cricetinae gen. sp.; test: Cultures with marked degree of squamous metaplasia at a conc of 10e-9 M; type: functional, Cricetulus griseus; summary of the method: as §1
[4] = test system: Cricetinae gen. sp.; test: Cultures with mild degree of squamous metaplasia at a conc of 10e-10 M; type: functional, Cricetulus griseus; summary of the method: as §1
[5] = test system: Cricetinae gen. sp.; test: Cultures with mild degree of squamous metaplasia at a conc of 10e-11 M; type: functional, Cricetulus griseus; summary of the method: as §1
[6] = test system: Cricetinae gen. sp.; test: Cultures with mild degree of squamous metaplasia at a conc of 10e-8 M; type: functional, Cricetulus griseus; summary of the method: as §1
[7] = test system: Cricetinae gen. sp.; test: Cultures with minimal degree of squamous metaplasia at a conc of 10e-10 M; type: functional, Cricetulus griseus; summary of the method: as §1
[8] = test system: Cricetinae gen. sp.; test: Cultures with minimal degree of squamous metaplasia at a conc of 10e-11 M; type: functional, Cricetulus griseus; summary of the method: as §1
[9] = test system: Cricetinae gen. sp.; test: Cultures with minimal degree of squamous metaplasia at a conc of 10e-8 M; type: functional, Cricetulus griseus; summary of the method: as §1
[10] = test system: Cricetinae gen. sp.; test: Cultures with minimal degree of squamous metaplasia at a conc of 10e-9 M; type: functional, Cricetulus griseus; summary of the method: as §1
[11] = test system: Cricetinae gen. sp.; test: Cultures with no evidence of squamous metaplasia at a conc of 10e-10 M; type: functional, Cricetulus griseus; summary of the method: as §1
[12] = test system: Cricetinae gen. sp.; test: Cultures with no evidence of squamous metaplasia at a conc of 10e-11 M; type: functional, Cricetulus griseus; summary of the method: as §1
[13] = test system: Cricetinae gen. sp.; test: Cultures with no evidence of squamous metaplasia at a conc of 10e-8; type: functional, Cricetulus griseus; summary of the method: as §1
[14] = test system: Cricetinae gen. sp.; test: Cultures with no evidence of squamous metaplasia at a conc of 10e-9 M; type: functional, Cricetulus griseus; summary of the method: as §1
[15] = test system: Cricetinae gen. sp.; test: Cultures with severe degree of squamous metaplasia at a conc of 10e-10 M; type: functional, Cricetulus griseus; summary of the method: as §1
[16] = test system: Cricetinae gen. sp.; test: Cultures with severe degree of squamous metaplasia at a conc of 10e-11 M; type: functional, Cricetulus griseus; summary of the method: as §1
[17] = test system: Cricetinae gen. sp.; test: Cultures with severe degree of squamous metaplasia at a conc of 10e-8 M; type: functional, Cricetulus griseus; summary of the method: as §1
[18] = test system: Cricetinae gen. sp.; test: Cultures with severe degree of squamous metaplasia at a conc of 10e-9 M; type: functional, Cricetulus griseus; summary of the method: as §1
[19] = test system: Cricetinae gen. sp.; test: Reversal of keratinization in vitamin A deficient hamster trachea culture at a conc of 10e-8 M; type: functional, Cricetulus griseus; details: read-out: ED50 (the source's name)
Summary of the method: (§2)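 Tracheas from 29-31-day-old hamsters kept on a vitamin A free diet, cultured in serum-free CMRL 1066 (insulin 1.0 μg/mL, hydrocortisone hemisuccinate 0.1 μg/mL, glutamine 2 mM, Garamycin 50 μg/mL), 50% O2/45% N2/5% CO2, rocked at 36 °C. Retinoid-free for 3 days, then retinoid in DMSO (0.1% final) for 7 days. Fixed in formalin; squamous metaplasia graded mild 2-10%, marked 10-40%, severe >40%.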

[20] = test system: Cricetinae gen. sp.; test: Cultures with marked degree of squamous metaplasia at a conc of 10e-11 M; type: functional; summary of the method: as §1
[21] = test system: Cricetinae gen. sp.; test: Cultures with mild degree of squamous metaplasia at a conc of 10e-9 M; type: functional, Cricetulus griseus; summary of the method: as §1
[22] = test system: Cricetinae gen. sp.; test: Cultures with marked degree of squamous metaplasia at a concentration of 10e-10 M; type: functional, Cricetulus griseus; summary of the method: as §1
[23] = test system: Cricetinae gen. sp.; test: Cultures with marked degree of squamous metaplasia at a concentration of 10e-11 M; type: functional, Cricetulus griseus; summary of the method: as §1
[24] = test system: Cricetinae gen. sp.; test: Cultures with marked degree of squamous metaplasia at a concentration of 10e-8 M; type: functional, Cricetulus griseus; summary of the method: as §1
[25] = test system: Cricetinae gen. sp.; test: Cultures with marked degree of squamous metaplasia at a concentration of 10e-9 M; type: functional, Cricetulus griseus; summary of the method: as §1
[26] = test system: Cricetinae gen. sp.; test: Cultures with mild degree of squamous metaplasia at a concentration of 10e-10 M; type: functional, Cricetulus griseus; summary of the method: as §1
[27] = test system: Cricetinae gen. sp.; test: Cultures with mild degree of squamous metaplasia at a concentration of 10e-11 M; type: functional, Cricetulus griseus; summary of the method: as §1
[28] = test system: Cricetinae gen. sp.; test: Cultures with severe degree of squamous metaplasia at a concentration of 10e-9 M; type: functional, Cricetulus griseus; summary of the method: as §2
[29] = test system: Cricetinae gen. sp.; test: Cultures with mild degree of squamous metaplasia at a concentration of 10e-8 M; type: functional, Cricetulus griseus; summary of the method: as §1
[30] = test system: Cricetinae gen. sp.; test: Cultures with mild degree of squamous metaplasia at a concentration of 10e-9 M; type: functional, Cricetulus griseus; summary of the method: as §1
[31] = test system: Cricetinae gen. sp.; test: Cultures with minimal degree of squamous metaplasia at a concentration of 10e-10 M; type: functional, Cricetulus griseus; summary of the method: as §1
[32] = test system: Cricetinae gen. sp.; test: Cultures with minimal degree of squamous metaplasia at a concentration of 10e-8 M; type: functional, Cricetulus griseus; summary of the method: as §1
[33] = test system: Cricetinae gen. sp.; test: Cultures with minimal degree of squamous metaplasia at a concentration of 10e-9 M; type: functional, Cricetulus griseus; summary of the method: as §1
[34] = test system: Cricetinae gen. sp.; test: Cultures with no evidence of squamous metaplasia at a concentration of 10e-10 M; type: functional, Cricetulus griseus; summary of the method: as §1
[35] = test system: Cricetinae gen. sp.; test: Cultures with no evidence of squamous metaplasia at a concentration of 10e-11 M; type: functional, Cricetulus griseus; summary of the method: as §1
[36] = test system: Cricetinae gen. sp.; test: Cultures with no evidence of squamous metaplasia at a concentration of 10e-8 M; type: functional, Cricetulus griseus; summary of the method: as §1
[37] = test system: Cricetinae gen. sp.; test: Cultures with no evidence of squamous metaplasia at a concentration of 10e-9 M; type: functional, Cricetulus griseus; summary of the method: as §1
[38] = test system: Cricetinae gen. sp.; test: Cultures with severe degree of squamous metaplasia at a concentration of 10e-10 M; type: functional, Cricetulus griseus; summary of the method: as §2
[39] = test system: Cricetinae gen. sp.; test: Cultures with severe degree of squamous metaplasia at a concentration of 10e-11 M; type: functional, Cricetulus griseus; summary of the method: as §2
[40] = test system: Cricetinae gen. sp.; test: Cultures with severe degree of squamous metaplasia at a concentration of 10e-8 M; type: functional, Cricetulus griseus; summary of the method: as §2
[41] = test system: Cricetinae gen. sp.; test: Reversal of keratinization in vitamin A deficient hamster trachea culture at a concentration of 10e-8 M; type: functional, Cricetulus griseus; details: read-out: ED50 (the source's name); summary of the method: as §2
[42] = test system: Cricetinae gen. sp.; test: Cultures with minimal degree of squamous metaplasia at a concentration of 10e-11 M; type: functional, Cricetulus griseus; summary of the method: as §1

EC50 [19]: 0.4 nM
SMILES: CC1=C(/C=C/C(C)=C/C=C/C(C)=C/C(=O)NC(C)C(=O)O)C(C)(C)CCC1 (configuration not stated)
Culture [1]: 58%
Culture [2]: 0%
Culture [3]: 0%
Culture [4]: 14%
Culture [5]: 29%
Culture [6]: 0%
Culture [7]: 0%
Culture [8]: 0%
Culture [9]: 0%
Culture [10]: 0%
Culture [11]: 14%
Culture [12]: 0%
Culture [13]: 100%
Culture [14]: 72%
Culture [15]: 14%
Culture [16]: 14%
Culture [17]: 0%
Culture [18]: 14%
Culture [20]: 57%
Culture [21]: 14%

EC50 [41]: 0.5 nM
SMILES: CC1=C(/C=C/C(C)=C/C=C/C(C)=C/C(=O)NC(Cc2ccccc2)C(=O)O)C(C)(C)CCC1 (configuration not stated)
Culture [22]: 14%
Culture [23]: 72%
Culture [24]: 0%
Culture [25]: 43%
Culture [26]: 29%
Culture [27]: 14%
Culture [28]: 0%
Culture [29]: 29%
Culture [30]: 0%
Culture [31]: 0%
Culture [32]: 0%
Culture [33]: 0%
Culture [34]: 43%
Culture [35]: 14%
Culture [36]: 71%
Culture [37]: 57%
Culture [38]: 14%
Culture [39]: 0%
Culture [40]: 0%
Culture [42]: 0%
